# From ChEMBL document CHEMBL3046951, “Volatile constituents from the leaves of Callicarpa japonica Thunb. and their antibacterial activities” (2004)
# How the values were obtained:
# Assay type in all cases: functional
# [1] = system: Escherichia coli; test: Antimicrobial activity against Escherichia coli O157:H7 ATCC 43894 assessed as growth inhibition rate at 67.88 mg/l after 72 hr by spectrophotometry; conditions: O157:H7 ATCC 43894, 72 h, read-out: GI
# Summary of the method: (§1)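 Authentic volatiles (>95% purity; 2,4-heptadienal 90%) tested against 18 h subcultures. Growth media: E. coli O157:H7 and S. aureus in tryptic soy broth at 37 °C; L. monocytogenes in tryptic soy broth at 30 °C; V. parahaemolyticus in tryptic soy broth + 3% NaCl at 37 °C; S. typhimurium in nutrient broth at 30 °C. Bioscreen C OD every 24 h for 72 h versus 10% Tween 80 control.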
# [2] = system: Salmonella typhimurium; test: Antimicrobial activity against Salmonella enterica subsp. enterica serovar Typhimurium ATCC 14028 assessed as growth inhibition rate at 135.68 mg/l after 72 hr by spectrophotometry; conditions: ATCC 14028, 72 h, read-out: GI
# Summary of the method: (§2)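 Salmonella Typhimurium ATCC 14028 grown in nutrient broth at 30 °C, precultured 24 h, then subcultured 1:100 for 18 h before testing. Single volatile compounds (>95% pure) were added. OD was read every 24 h over 72 h in a Bioscreen C, with 10% Tween 80 as the comparison control.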
# [3] = system: Vibrio parahaemolyticus; test: Antimicrobial activity against Vibrio parahaemolyticus ATCC 33844 assessed as growth inhibition rate at 67.88 mg/l after 72 hr by spectrophotometry; conditions: ATCC 33844, 72 h, read-out: GI
# [4] = system: Vibrio parahaemolyticus; test: Antimicrobial activity against Vibrio parahaemolyticus ATCC 33844 assessed as growth inhibition rate at 12.48 mg/l after 72 hr by spectrophotometry; conditions: ATCC 33844, 72 h, read-out: GI
# [5] = system: Listeria monocytogenes; test: Antimicrobial activity against Listeria monocytogenes ATCC 19111 assessed as growth inhibition rate at 135.68 mg/l after 72 hr by spectrophotometry; conditions: ATCC 19111, 72 h, read-out: GI
# Summary of the method: (§3)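 L. monocytogenes was grown at 30 °C in tryptic soy broth, subcultured for 18 h, and exposed to pure volatile compounds (>95% purity). Growth was followed by Bioscreen C optical density every 24 h for 72 h against a 10% Tween 80 control.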
# [6] = system: Salmonella typhimurium; test: Antimicrobial activity against Salmonella enterica subsp. enterica serovar Typhimurium ATCC 14028 assessed as growth inhibition rate at 678.64 mg/l after 72 hr by spectrophotometry; conditions: ATCC 14028, 72 h, read-out: GI
# [7] = system: Salmonella typhimurium; test: Antimicrobial activity against Salmonella enterica subsp. enterica serovar Typhimurium ATCC 14028 assessed as growth inhibition rate at 67.88 mg/l after 72 hr by spectrophotometry; conditions: ATCC 14028, 72 h, read-out: GI
# [8] = system: Escherichia coli; test: Antimicrobial activity against Escherichia coli O157:H7 ATCC 43894 assessed as growth inhibition rate at 135.68 mg/l after 72 hr by spectrophotometry; conditions: O157:H7 ATCC 43894, 72 h, read-out: GI
# [9] = system: Staphylococcus aureus; test: Antimicrobial activity against Staphylococcus aureus ATCC 25923 assessed as growth inhibition rate at 135.68 mg/l after 72 hr by spectrophotometry; conditions: ATCC 25923, 72 h, read-out: GI
# [10] = system: Listeria monocytogenes; test: Antimicrobial activity against Listeria monocytogenes ATCC 19111 assessed as growth inhibition rate at 678.64 mg/l after 72 hr by spectrophotometry; conditions: ATCC 19111, 72 h, read-out: GI
# Summary of the method: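 Pure volatile compounds (>95% purity) tested on Listeria monocytogenes ATCC 19111 in tryptic soy broth at 30 °C. Inoculum: 24 h culture subcultured (0.1 mL into 9.9 mL broth) and grown 18 h. Growth followed by Bioscreen C optical density every 24 h for 72 h against a 10% Tween 80 control.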
# [11] = system: Bacillus cereus; test: Antimicrobial activity against Bacillus cereus ATCC 11778 assessed as growth inhibition rate at 12.48 mg/l after 72 hr by spectrophotometry; conditions: ATCC 11778, 72 h, read-out: GI
# Summary of the method: (§4)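 Pure volatile compounds (purity >95%; one at 90%) were tested against B. cereus ATCC 11778. The strain was grown at 30 °C in nutrient broth for 24 h, then subcultured for 18 h. Optical density was read in a Bioscreen C every 24 h for 72 h, with 10% Tween 80 as the control.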
# [12] = system: Escherichia coli; test: Antimicrobial activity against Escherichia coli O157:H7 ATCC 43894 assessed as growth inhibition rate at 25.52 mg/l after 72 hr by spectrophotometry; conditions: O157:H7 ATCC 43894, 72 h, read-out: GI
# [13] = system: Staphylococcus aureus; test: Antimicrobial activity against Staphylococcus aureus ATCC 25923 assessed as growth inhibition rate at 12.48 mg/l after 72 hr by spectrophotometry; conditions: ATCC 25923, 72 h, read-out: GI
# [14] = system: Vibrio parahaemolyticus; test: Antimicrobial activity against Vibrio parahaemolyticus ATCC 33844 assessed as growth inhibition rate at 339.32 mg/l after 72 hr by spectrophotometry; conditions: ATCC 33844, 72 h, read-out: GI
# [15] = system: Listeria monocytogenes; test: Antimicrobial activity against Listeria monocytogenes ATCC 19111 assessed as growth inhibition rate at 25.52 mg/l after 72 hr by spectrophotometry; conditions: ATCC 19111, 72 h, read-out: GI; summary of the method: as §3
# [16] = system: Escherichia coli; test: Antimicrobial activity against Escherichia coli O157:H7 ATCC 43894 assessed as growth inhibition rate at 678.64 mg/l after 72 hr by spectrophotometry; conditions: O157:H7 ATCC 43894, 72 h, read-out: GI; summary of the method: as §1
# [17] = system: Vibrio parahaemolyticus; test: Antimicrobial activity against Vibrio parahaemolyticus ATCC 33844 assessed as growth inhibition rate at 678.64 mg/l after 72 hr by spectrophotometry; conditions: ATCC 33844, 72 h, read-out: GI
# [18] = system: Staphylococcus aureus; test: Antimicrobial activity against Staphylococcus aureus ATCC 25923 assessed as growth inhibition rate at 67.88 mg/l after 72 hr by spectrophotometry; conditions: ATCC 25923, 72 h, read-out: GI
# [19] = system: Vibrio parahaemolyticus; test: Antimicrobial activity against Vibrio parahaemolyticus ATCC 33844 assessed as growth inhibition rate at 135.68 mg/l after 72 hr by spectrophotometry; conditions: ATCC 33844, 72 h, read-out: GI
# [20] = system: Salmonella typhimurium; test: Antimicrobial activity against Salmonella enterica subsp. enterica serovar Typhimurium ATCC 14028 assessed as growth inhibition rate at 25.52 mg/l after 72 hr by spectrophotometry; conditions: ATCC 14028, 72 h, read-out: GI; summary of the method: as §2
# [21] = system: Staphylococcus aureus; test: Antimicrobial activity against Staphylococcus aureus ATCC 25923 assessed as growth inhibition rate at 678.64 mg/l after 72 hr by spectrophotometry; conditions: ATCC 25923, 72 h, read-out: GI
# [22] = system: Bacillus cereus; test: Antimicrobial activity against Bacillus cereus ATCC 11778 assessed as growth inhibition rate at 678.64 mg/l after 72 hr by spectrophotometry; conditions: ATCC 11778, 72 h, read-out: GI; summary of the method: as §4
# [23] = system: Salmonella typhimurium; test: Antimicrobial activity against Salmonella enterica subsp. enterica serovar Typhimurium ATCC 14028 assessed as growth inhibition rate at 12.48 mg/l after 72 hr by spectrophotometry; conditions: ATCC 14028, 72 h, read-out: GI; summary of the method: as §2
# [24] = system: Escherichia coli; test: Antimicrobial activity against Escherichia coli O157:H7 ATCC 43894 assessed as growth inhibition rate at 12.48 mg/l after 72 hr by spectrophotometry; conditions: O157:H7 ATCC 43894, 72 h, read-out: GI
# [25] = system: Escherichia coli; test: Antimicrobial activity against Escherichia coli O157:H7 ATCC 43894 assessed as growth inhibition rate at 339.32 mg/l after 72 hr by spectrophotometry; conditions: O157:H7 ATCC 43894, 72 h, read-out: GI
# [26] = system: Bacillus cereus; test: Antimicrobial activity against Bacillus cereus ATCC 11778 assessed as growth inhibition rate at 135.68 mg/l after 72 hr by spectrophotometry; conditions: ATCC 11778, 72 h, read-out: GI; summary of the method: as §4
# [27] = system: Bacillus cereus; test: Antimicrobial activity against Bacillus cereus ATCC 11778 assessed as growth inhibition rate at 25.52 mg/l after 72 hr by spectrophotometry; conditions: ATCC 11778, 72 h, read-out: GI; summary of the method: as §4
# [28] = system: Staphylococcus aureus; test: Antimicrobial activity against Staphylococcus aureus ATCC 25923 assessed as growth inhibition rate at 25.52 mg/l after 72 hr by spectrophotometry; conditions: ATCC 25923, 72 h, read-out: GI
# [29] = system: Bacillus cereus; test: Antimicrobial activity against Bacillus cereus ATCC 11778 assessed as growth inhibition rate at 67.88 mg/l after 72 hr by spectrophotometry; conditions: ATCC 11778, 72 h, read-out: GI; summary of the method: as §4
# [30] = system: Listeria monocytogenes; test: Antimicrobial activity against Listeria monocytogenes ATCC 19111 assessed as growth inhibition rate at 12.48 mg/l after 72 hr by spectrophotometry; conditions: ATCC 19111, 72 h, read-out: GI; summary of the method: as §3
# [31] = system: Bacillus cereus; test: Antimicrobial activity against Bacillus cereus ATCC 11778 assessed as growth inhibition rate at 339.32 mg/l after 72 hr by spectrophotometry; conditions: ATCC 11778, 72 h, read-out: GI; summary of the method: as §4
# [32] = system: Listeria monocytogenes; test: Antimicrobial activity against Listeria monocytogenes ATCC 19111 assessed as growth inhibition rate at 339.32 mg/l after 72 hr by spectrophotometry; conditions: ATCC 19111, 72 h, read-out: GI; summary of the method: as §3
# [33] = system: Vibrio parahaemolyticus; test: Antimicrobial activity against Vibrio parahaemolyticus ATCC 33844 assessed as growth inhibition rate at 25.52 mg/l after 72 hr by spectrophotometry; conditions: ATCC 33844, 72 h, read-out: GI
# [34] = system: Staphylococcus aureus; test: Antimicrobial activity against Staphylococcus aureus ATCC 25923 assessed as growth inhibition rate at 339.32 mg/l after 72 hr by spectrophotometry; conditions: ATCC 25923, 72 h, read-out: GI
# [35] = system: Salmonella typhimurium; test: Antimicrobial activity against Salmonella enterica subsp. enterica serovar Typhimurium ATCC 14028 assessed as growth inhibition rate at 339.32 mg/l after 72 hr by spectrophotometry; conditions: ATCC 14028, 72 h, read-out: GI; summary of the method: as §2
# [36] = system: Listeria monocytogenes; test: Antimicrobial activity against Listeria monocytogenes ATCC 19111 assessed as growth inhibition rate at 67.88 mg/l after 72 hr by spectrophotometry; conditions: ATCC 19111, 72 h, read-out: GI; summary of the method: as §3
smiles,measurement,setting,value
C=C[C@H](O)CCCCC,inhibition of growth at 67.88 µg/mL,[1],7.9%
same,inhibition of growth at 135.68 µg/mL,[2],25.4%
same,inhibition of growth at 67.88 µg/mL,[3],13.5%
same,inhibition of growth at 12.48 µg/mL,[4],11.1%
same,inhibition of growth at 135.68 µg/mL,[5],8.2%
same,inhibition of growth at 678.64 µg/mL,[6],98.4%
same,inhibition of growth at 67.88 µg/mL,[7],17.7%
same,inhibition of growth at 135.68 µg/mL,[8],8.9%
same,inhibition of growth at 135.68 µg/mL,[9],8.7%
same,inhibition of growth at 678.64 µg/mL,[10],39.8%
same,inhibition of growth at 12.48 µg/mL,[11],0%
same,inhibition of growth at 25.52 µg/mL,[12],6.3%
same,inhibition of growth at 12.48 µg/mL,[13],3.6%
same,inhibition of growth at 339.32 µg/mL,[14],90.4%
same,inhibition of growth at 25.52 µg/mL,[15],6.7%
same,inhibition of growth at 678.64 µg/mL,[16],96.5%
same,inhibition of growth at 678.64 µg/mL,[17],98.8%
same,inhibition of growth at 67.88 µg/mL,[18],5.7%
same,inhibition of growth at 135.68 µg/mL,[19],21.5%
same,inhibition of growth at 25.52 µg/mL,[20],16.7%
same,inhibition of growth at 678.64 µg/mL,[21],80.6%
same,inhibition of growth at 678.64 µg/mL,[22],90.8%
same,inhibition of growth at 12.48 µg/mL,[23],18.2%
same,inhibition of growth at 12.48 µg/mL,[24],8.3%
same,inhibition of growth at 339.32 µg/mL,[25],87.2%
same,inhibition of growth at 135.68 µg/mL,[26],7.6%
same,inhibition of growth at 25.52 µg/mL,[27],0%
same,inhibition of growth at 25.52 µg/mL,[28],6.6%
same,inhibition of growth at 67.88 µg/mL,[29],4.2%
same,inhibition of growth at 12.48 µg/mL,[30],5.4%
same,inhibition of growth at 339.32 µg/mL,[31],54.6%
same,inhibition of growth at 339.32 µg/mL,[32],27.3%
same,inhibition of growth at 25.52 µg/mL,[33],14.3%
same,inhibition of growth at 339.32 µg/mL,[34],50.2%
same,inhibition of growth at 339.32 µg/mL,[35],79.1%
same,inhibition of growth at 67.88 µg/mL,[36],5%
